Calls of active or inactive are those of the source. The rule behind the calls is not given here.
Tests used:
[1] = target: T1, Neuronal acetylcholine receptor; alpha4/beta2 (Rattus norvegicus, UniProt P09483+P12390); test: Displacement of [3H]epibatidine from rat alpha4beta2 nAChR transfected in HEK293 cell membrane; type: cell membranes
Summary of the method: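 Rat α4β2, α4β4 or α3β4 subtypes; competition binding against [3H]epibatidine; Ki values; means of 3–5 independent experiments, each run in duplicate.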

[2] = target: Neuronal acetylcholine receptor; alpha4/beta4 (Rattus norvegicus, UniProt P09483+P12392); test: Displacement of [3H]epibatidine from rat alpha4beta4 nAChR transfected in HEK293 cell membrane; type: cell membranes
[3] = target: Neuronal acetylcholine receptor; alpha3/beta4 (Rattus norvegicus, UniProt P04757+P12392); test: Displacement of [3H]epibatidine from rat alpha3beta4 nAChR transfected in HEK293 cell membrane; type: cell membranes
[4] = target: Neuronal acetylcholine receptor subunit alpha-7 (Rattus norvegicus, UniProt Q05941); test: Displacement of [3H]MLA from rat alpha7 nAChR transfected in tsA201 cell membrane; type: cell membranes
[5] = target: T1, Neuronal acetylcholine receptor; alpha4/beta2; test: Antagonist activity at rat alpha4beta2 nAChR expressed in HEK293T cells by FLIPR assay; type: cell-based, HEK-293T
Summary of the method: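 Fluorescence-based FLIPR membrane potential read-out of receptor function; antagonist mode gives an IC50.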

[6] = target: Neuronal acetylcholine receptor; alpha3/beta4 (Rattus norvegicus) (UniProt P04757+P12392); test: Agonist activity at rat alpha3beta4 nAChR expressed in HEK293T cells by FLIPR assay; type: cell-based; conditions: HEK-293T
[7] = target: T2, Neuronal acetylcholine receptor; alpha4/beta2 (Rattus norvegicus) (UniProt P09483+P12390); test: Inhibition of rat alpha4beta2 nAChR expressed in Xenopus laevis oocytes assessed as baseline current at 100 uM by two electrode-electrophysiology method; type: cell-based
Summary of the method: (§1)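 α4β2-expressing oocytes: compound at 100 μM applied alone to monitor baseline current, then coapplied with 30 μM ACh to assess the ACh-evoked current.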

[8] = target: T2, Neuronal acetylcholine receptor; alpha4/beta2 (Rattus norvegicus); test: Inhibition of rat alpha4beta2 nAChR expressed in Xenopus laevis oocytes assessed as inhibition of 30 uM ACh-induced current at 100 uM by two electrode-electrophysiology method; type: cell-based; summary of the method: as §1
[9] = target: T1, Neuronal acetylcholine receptor; alpha4/beta2; test: Inhibition of rat (alpha4)3(beta2)2 nAChR expressed in Xenopus laevis oocytes assessed as inhibition of 1 mM ACh-induced current by two electrode-electrophysiology method; type: cell-based
Summary of the method: (§2)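 Xenopus oocytes injected with α4 and β2 mRNA at ratio 10:1 for (α4)3(β2)2 or 1:10 for (α4)2(β2)3. Peak currents evoked by fixed ACh (1 mM for 10:1, 100 μM for 1:10) are measured with increasing compound concentrations. Concentration–inhibition curves give IC50, with Ki also reported.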

[10] = target: T1, Neuronal acetylcholine receptor; alpha4/beta2; test: Inhibition of rat (alpha4)2(beta2)3 nAChR expressed in Xenopus laevis oocytes assessed as inhibition of 100 uM ACh-induced current by two electrode-electrophysiology method; type: cell-based; summary of the method: as §2
Mus musculus = test: Antidepressant activity in mouse assessed as total swim distance at 1 to 10 mg/kg, sc by forced swimming test; type: functional, organism-based
Summary of the method: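 Mouse forced swim test; subcutaneous doses of 1, 3 and 10 mg/kg; swimming scored.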

Sequence of Neuronal acetylcholine receptor subunit alpha-7 (Q05941 whole entry): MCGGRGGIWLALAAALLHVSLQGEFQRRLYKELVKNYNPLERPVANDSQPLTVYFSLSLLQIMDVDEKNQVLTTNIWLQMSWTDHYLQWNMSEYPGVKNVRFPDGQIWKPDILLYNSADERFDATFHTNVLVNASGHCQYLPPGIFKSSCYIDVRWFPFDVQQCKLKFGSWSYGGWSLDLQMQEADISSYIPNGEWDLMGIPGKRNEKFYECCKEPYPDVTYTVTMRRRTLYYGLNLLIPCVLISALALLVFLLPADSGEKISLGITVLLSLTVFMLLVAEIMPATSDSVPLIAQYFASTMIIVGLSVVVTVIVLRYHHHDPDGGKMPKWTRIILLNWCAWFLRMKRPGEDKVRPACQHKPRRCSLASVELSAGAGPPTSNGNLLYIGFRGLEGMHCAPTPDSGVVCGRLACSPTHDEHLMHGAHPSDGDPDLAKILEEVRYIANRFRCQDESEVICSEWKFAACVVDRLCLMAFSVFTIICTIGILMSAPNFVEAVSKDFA
T1 sequence (P09483 whole entry): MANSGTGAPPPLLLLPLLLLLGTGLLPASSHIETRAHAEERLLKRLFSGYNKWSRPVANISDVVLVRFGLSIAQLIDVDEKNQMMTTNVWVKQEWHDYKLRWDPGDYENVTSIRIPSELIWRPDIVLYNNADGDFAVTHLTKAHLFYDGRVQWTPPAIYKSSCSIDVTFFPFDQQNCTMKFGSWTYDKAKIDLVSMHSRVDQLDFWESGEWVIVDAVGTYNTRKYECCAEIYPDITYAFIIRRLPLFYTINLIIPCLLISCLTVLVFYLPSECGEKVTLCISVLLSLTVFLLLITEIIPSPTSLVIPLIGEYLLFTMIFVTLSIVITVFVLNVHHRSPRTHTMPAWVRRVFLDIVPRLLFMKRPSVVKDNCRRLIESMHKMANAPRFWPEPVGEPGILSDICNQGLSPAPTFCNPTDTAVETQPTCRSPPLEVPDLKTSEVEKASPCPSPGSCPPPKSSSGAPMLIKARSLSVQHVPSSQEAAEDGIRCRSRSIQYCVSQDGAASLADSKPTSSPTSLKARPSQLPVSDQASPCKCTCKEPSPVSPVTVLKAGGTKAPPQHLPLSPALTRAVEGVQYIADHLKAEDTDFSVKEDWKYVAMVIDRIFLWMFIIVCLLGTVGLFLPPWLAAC
T1 sequence (P12390 whole entry): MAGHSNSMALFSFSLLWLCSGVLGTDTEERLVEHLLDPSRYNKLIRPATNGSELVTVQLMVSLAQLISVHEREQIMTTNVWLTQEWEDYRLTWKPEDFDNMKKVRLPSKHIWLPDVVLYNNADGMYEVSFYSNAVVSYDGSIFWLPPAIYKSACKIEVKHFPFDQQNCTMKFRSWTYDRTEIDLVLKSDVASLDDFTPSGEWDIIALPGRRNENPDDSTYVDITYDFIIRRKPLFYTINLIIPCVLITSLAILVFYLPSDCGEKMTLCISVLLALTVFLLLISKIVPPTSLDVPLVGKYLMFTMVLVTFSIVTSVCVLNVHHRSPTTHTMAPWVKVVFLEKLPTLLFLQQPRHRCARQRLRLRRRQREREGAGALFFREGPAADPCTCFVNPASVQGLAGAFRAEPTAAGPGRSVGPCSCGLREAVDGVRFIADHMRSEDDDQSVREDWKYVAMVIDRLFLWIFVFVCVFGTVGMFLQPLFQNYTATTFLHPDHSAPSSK
Sequence of Neuronal acetylcholine receptor; alpha4/beta4 (P09483 whole entry): as the sequence (P09483 whole entry) above
Sequence of Neuronal acetylcholine receptor; alpha4/beta4 (P12392 whole entry): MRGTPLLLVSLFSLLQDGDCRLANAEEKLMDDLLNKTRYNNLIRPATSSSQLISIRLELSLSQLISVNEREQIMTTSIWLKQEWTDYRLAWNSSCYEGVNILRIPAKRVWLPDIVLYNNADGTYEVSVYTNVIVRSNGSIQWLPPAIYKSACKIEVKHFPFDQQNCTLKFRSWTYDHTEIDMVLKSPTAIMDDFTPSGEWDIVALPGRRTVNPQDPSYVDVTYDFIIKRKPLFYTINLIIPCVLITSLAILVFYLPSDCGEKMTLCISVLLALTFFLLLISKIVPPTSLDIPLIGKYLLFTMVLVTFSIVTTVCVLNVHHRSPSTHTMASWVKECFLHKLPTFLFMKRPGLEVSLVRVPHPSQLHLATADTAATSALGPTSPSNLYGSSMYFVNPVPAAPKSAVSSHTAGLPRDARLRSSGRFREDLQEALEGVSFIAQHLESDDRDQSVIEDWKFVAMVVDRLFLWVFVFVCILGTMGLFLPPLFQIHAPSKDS
Sequence of Neuronal acetylcholine receptor; alpha3/beta4 (P04757 whole entry): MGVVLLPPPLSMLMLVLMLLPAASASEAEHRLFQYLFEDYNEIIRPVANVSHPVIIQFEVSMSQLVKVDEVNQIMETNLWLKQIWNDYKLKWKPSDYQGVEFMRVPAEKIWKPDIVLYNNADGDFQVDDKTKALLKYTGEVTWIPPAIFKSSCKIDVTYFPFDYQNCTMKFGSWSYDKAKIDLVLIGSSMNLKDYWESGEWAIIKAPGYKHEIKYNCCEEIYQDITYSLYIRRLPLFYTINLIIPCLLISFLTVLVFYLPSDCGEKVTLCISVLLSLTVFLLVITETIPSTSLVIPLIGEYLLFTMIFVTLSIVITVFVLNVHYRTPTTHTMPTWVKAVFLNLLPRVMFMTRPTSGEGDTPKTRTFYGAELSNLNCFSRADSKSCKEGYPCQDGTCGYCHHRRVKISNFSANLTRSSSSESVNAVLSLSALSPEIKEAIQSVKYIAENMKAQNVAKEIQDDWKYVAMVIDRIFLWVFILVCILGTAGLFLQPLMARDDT
Sequence of Neuronal acetylcholine receptor; alpha3/beta4 (P12392 whole entry): as the sequence (P12392 whole entry) above

SMILES	Ki [1]	Ki [2]	Ki [3]	Ki [4]	IC50 [5]	Activity [6]	inhibition [7]	inhibition [8]	IC50 [9]	Ki [9]	IC50 [10]	Ki [10]	Activity (Mus musculus)
c1cc2c(cn1)C1CCCN1CC2 (racemic)	0.071 µM	7.2 µM	100 µM	500 µM	0.12 µM	inactive	–	–	–	–	–	–	–
c1cc2c(cn1)[C@@H]1CCCN1CC2	3.4 µM	100 µM	100 µM	> 300 µM	–	–	–	–	–	–	–	–	–
c1cc2c(cn1)CCN1CCCC21 (racemic)	13 µM	100 µM	100 µM	–	–	–	–	–	–	–	–	–	–
c1cc2c(cn1)[C@H]1CCCN1CC2	–	3.7 µM	50 µM	300 µM	–	–	inactive	Active	135 µM	15 µM	87 µM	0.34 µM	inactive

Reference: ChEMBL document CHEMBL3576860 (ACS Med Chem Lett, 2015)
